Here are results for 17 compounds from ChEMBL document CHEMBL4219037, “Modified biphenyl Hsp90 C-terminal inhibitors for the treatment of cancer” (Bioorg Med Chem Lett, 2017).

Assay [1] deals with SK-BR-3. In words: Antiproliferative activity against human SKBR3 cells after 72 hrs by MTS assay. The format is functional, cell-based. To be noted: SK-BR-3, 72 h. A digest of the protocol:
(§1)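 Cells kept in Advanced DMEM/F12 at 37 °C, 5% CO2, humidified. Seeded at 3000 cells/well, left 24 h, then given compound or vehicle in DMSO (1% DMSO final) at varying concentrations for 72 h. Viable cells read by MTS/PMS proliferation kit. Vehicle wells set to 100% proliferation. IC50 as mean ± SD of at least three separate experiments run in triplicate.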
On the technique in general: Tetrazolium assays rely on reduction of a dye to a coloured formazan, in cell work by metabolically active cells.

Assay [2] is described as follows: Antiproliferative activity against human PC3MM2 cells after 72 hrs by MTS assay. The format is functional, cell-based. The note with it: PC3MM2, 72 h. In outline:
as §1

Assay [3] concerns MCF7. Nature of the assay: Antiproliferative activity against human MCF7 cells after 72 hrs by MTS assay. It is filed as functional, cell-based. To be noted: MCF7, 72 h. In outline: as §1
Assay [4] in a line: Antiproliferative activity against human LNCaP-LN3 cells after 72 hrs by MTS assay. The note with it: LNCaP-LN3, 72 h. It is filed as functional, cell-based. A digest of the protocol:
as §1

Assay [5] has as its target T1, Heat shock protein HSP90 (Homo sapiens) (UniProt P07900+P08238). Nature of the assay: Inhibition of C-terminal HSP90 in human MCF7 cells assessed as degradation of cRAF at 2.945 to 29.45 uM after 24 hrs by Western blot analysis relative to control. It is filed as cell-based. On the technique in general: Immunoblotting shows a protein as a band on a membrane.
In assay [6] the target is T1, Heat shock protein HSP90 (Homo sapiens). Nature of the assay: Inhibition of C-terminal HSP90 in human MCF7 cells assessed as degradation of cyclin D1 at 2.945 to 29.45 uM after 24 hrs by Western blot analysis relative to control. It is filed as cell-based.
Assay [7] shares this target. In words: Inhibition of […] HSP90 in human MCF7 cells assessed as reduction in HSP90 expression at 2.945 to 29.45 uM after 24 hrs by Western blot analysis relative to control. It is filed as cell-based.
For assay [8] the target is unchanged. Nature of the assay: Inhibition of C-terminal HSP90 in human MCF7 cells assessed as degradation of HER2 at 2.945 to 29.45 uM after 24 hrs by Western blot analysis relative to control. It is filed as cell-based.
The target is the same in assay [9]. In words: Inhibition of […] HSP90 in human MCF7 cells assessed as reduction in HSP90 expression at 4.49 to 44.95 uM after 24 hrs by Western blot analysis relative to control. It is filed as cell-based.
Assay [10] has the same target. In words: Inhibition of C-terminal HSP90 in human MCF7 cells assessed as degradation of cRAF at 4.49 to 44.95 uM after 24 hrs by Western blot analysis relative to control. It is filed as cell-based.
Assay [11] has the same target. In words: Inhibition of C-terminal HSP90 in human MCF7 cells assessed as degradation of cyclin D1 at 4.49 to 44.95 uM after 24 hrs by Western blot analysis relative to control. It is filed as cell-based.
Assay [12] has the same target. In words: Inhibition of C-terminal HSP90 in human MCF7 cells assessed as degradation of HER2 at 4.49 to 44.95 uM after 24 hrs by Western blot analysis relative to control. It is filed as cell-based.

The structures appear in SMILES notation. Active and inactive are the calls of the source. The calls are words filed in the database; no cut-off is given here.

What is called IC50 is the concentration needed to halve the response being measured.

For `COc1cccc(-c2cc(C(=O)NCCc3cc(C)c(O[C@@H]4OC(C)(C)[C@H](OC)[C@@H](O)[C@H]4O)cc3-c3cccc(F)c3)ccc2OC)c1`, the IC50 in [1] is 43.9 µM; in assay [2] it was greater than 100 µM; in assay [3] it was greater than 50 µM; in assay [4], greater than 100 µM.
For `COc1cccc(-c2cc(C(=O)NCCc3c(OC)cc(OC4CCN(C)CC4)cc3-c3cccc(F)c3)ccc2OC)c1`, the IC50 was 5.72 µM in assay [1], 32.1 µM in assay [2], 8.71 µM in assay [3] and greater than 100 µM in [4].
The matching figures for `COc1cccc(-c2cc(C(=O)NCCc3ccc(OC4CCN(C)CC4)c(C)c3-c3cccc(F)c3)ccc2OC)c1`: 21.3 µM, greater than 50 µM, 17.8 µM and greater than 50 µM.
The matching figures for `COc1cccc(-c2cc(C(=O)NCCc3ccc(O[C@@H]4OC(C)(C)[C@H](OC)[C@@H](O)[C@H]4O)cc3-c3cccc(F)c3)ccc2OC)c1`: greater than 50 µM, greater than 50 µM, greater than 50 µM and 15.9 µM.
With `COc1cccc(-c2cc(C(=O)NCCc3cc(C)c(OC4CCN(C)CC4)cc3-c3cccc(F)c3)ccc2OC)c1`, the IC50 in assay [1] is 7.81 µM; in assay [2], 13.9 µM; in assay [3], 9.14 µM; in [4], 20.8 µM.
Turning to `COc1cccc(-c2cc(C(=O)NCCc3c(O)cc(OC4CCN(C)CC4)cc3-c3cccc(F)c3)ccc2OC)c1`, the IC50 in [1] was 15.7 µM; in assay [2], greater than 50 µM; in assay [3], 12.2 µM; in assay [4], 44.8 µM.
The corresponding values for `COc1cc(OC2CCN(C)CC2)cc(-c2cccc(F)c2)c1CCNC(=O)c1ccc(O)c(CC=C(C)C)c1` are 8.16 µM, 1.84 µM, 7.86 µM and greater than 100 µM.
On to `COc1cccc(-c2cc(C(=O)NCCc3c(OC)cc(O[C@@H]4OC(C)(C)[C@H](OC)[C@@H](O)[C@H]4O)cc3-c3cccc(F)c3)ccc2OC)c1`, for which the IC50 amounted to 49.4 µM in [1], 10.6 µM in assay [2], 44.7 µM in [3] and 8.09 µM in [4].
For the compound `CO[C@@H]1[C@@H](O)[C@@H](O)[C@H](Oc2ccc(CCNC(C)=O)c(-c3cccc(F)c3)c2)OC1(C)C` [CEMDOMESPIB], the IC50 in [1], in assay [2], in assay [3] and in assay [4] was greater than 500 µM each time.
In the case of `COc1cccc(-c2cc(C(=O)NCCc3ccc(OC4CCN(C)CC4)c(O)c3-c3cccc(F)c3)ccc2OC)c1`, the IC50 worked out at 9.29 µM in assay [1], 8.61 µM in assay [2], 11.3 µM in assay [3] and 22.4 µM in assay [4].
The matching figures for `CC(C)=CCc1cc(C(=O)NCCc2cc(C)c(OC3CCN(C)CC3)cc2-c2cccc(F)c2)ccc1O`: 15.2 µM, greater than 100 µM, 35.6 µM and greater than 100 µM.
The corresponding values for `CC(C)=CCc1cc(C(=O)NCCc2ccc(OC3CCN(C)CC3)c(O)c2-c2cccc(F)c2)ccc1O` are 3.25 µM, 42.3 µM, 1.45 µM and 23.1 µM.
Regarding `CC(C)=CCc1cc(C(=O)NCCc2c(O)cc(OC3CCN(C)CC3)cc2-c2cccc(F)c2)ccc1O`, the inhibition result in assay [5], in [6] and in assay [8] was “Active” throughout. For the same compound, the IC50 in assay [1] was determined as 7.59 µM; in [2], 1.32 µM; in assay [3], 5.89 µM; in [4], 22.8 µM. Besides, the inhibition entry in [7] was “inactive”.
`COc1cccc(-c2cc(C(=O)NCCc3c(O)cc(O[C@@H]4OC(C)(C)[C@H](OC)[C@@H](O)[C@H]4O)cc3-c3cccc(F)c3)ccc2OC)c1`: the IC50 in [1] was 23.5 µM; in assay [2], greater than 50 µM; in assay [3], 23.8 µM; in assay [4] it was greater than 50 µM.
Take `COc1cccc(-c2cc(C(=O)NCCc3ccc(OC4CCN(C)CC4)cc3-c3cccc(F)c3)ccc2OC)c1`: the IC50 amounted to 23.7 µM in assay [1], 5.49 µM in [2], 15.4 µM in assay [3] and 22.5 µM in assay [4].
With `COc1cccc(-c2cc(C(=O)NCCc3ccc(O[C@@H]4OC(C)(C)[C@H](OC)[C@@H](O)[C@H]4O)c(C)c3-c3cccc(F)c3)ccc2OC)c1`, the inhibition entry in assay [9] was “inactive”. Moreover, the inhibition entry in assay [10], in assay [11] and in [12] was “Active” each time. For the same compound, the IC50 is 43.5 µM in assay [1], greater than 50 µM in assay [2], 8.99 µM in [3] and 25.1 µM in assay [4].
As for `COc1cccc(-c2cc(C(=O)NCCc3ccc(OC4CCN(C)CC4)c(N)c3-c3cccc(F)c3)ccc2OC)c1`, the IC50 in assay [1] amounted to 15.3 µM; in assay [2], 18.9 µM; in assay [3], 11.3 µM; in [4] it was 22.4 µM.
